These results are taken from ChEMBL document CHEMBL3853307, “Anti-inflammatory Effect of Methyl Gallate on Experimental Arthritis: Inhibition of Neutrophil Recruitment, Production of Inflammatory Mediators, and Activation of Macrophages” (J Nat Prod, 2016).

One assay has as its system J774.A1. Nature of the assay: Antiinflammatory activity in mouse J774A.1 cells assessed as inhibition of zymosan and IFNgamma-induced IL6 production in cell-free supernatant at 0.1 to 10 uM preincubated for 1 hr followed by zymosan and IFNgamma addition measured after 24 hrs by sandwich ELISA. In kind it is functional, cell-based. Put shortly:
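J774A.1 macrophages (1 × 10^5/well, RPMI/10% FBS) adhered 24 h, preincubated 1 h with compound (0.1−10 μM) or dexamethasone (1 μM), then stimulated with zymosan (10 μg per 10^5 cells) and/or IFN-γ (25 U/mL) for 24 h. Supernatant IL-6 by sandwich ELISA; nitrite by Griess reaction at 540 nm. Quadruplicate wells, two experiments.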
In general terms: An ELISA detects its analyte on a solid surface through an enzyme-linked reagent.

In a further assay the test system is Mus musculus. Nature of the assay: Antiinflammatory activity in C57BL/6 mouse assessed as inhibition of zymosan-induced neutrophils recruitment in synovial cavity at 0.7 to 70 mg/kg, po administered 1 hr prior to zymosan challenge measured after 6 to 24 hrs by Grunwald-Giemsa-stained cytospin smear. In kind it is functional, organism-based. Put shortly: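 Male C57BL/6 mice, fasted overnight, dosed orally (vehicle saline/water, 200 μL) or i.p. 1 h before zymosan (500 μg in 25 μL saline, i.a., left knee). Knee swelling measured as change in transverse diameter from basal by digital caliper (mm). Synovial washes (PBS/EDTA) counted on a particle counter; differentials from May-Grünwald-Giemsa cytospins, cells ×10^5/cavity. Sampled at 6 and/or 24 h; seven mice/group.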

The source made the active and inactive calls. The rule behind the calls is not given here.

Regarding `COC(=O)c1cc(O)c(O)c(O)c1` [GALLIC ACID METHYL ESTER], the inhibition result in the assay with J774.A1 and in the assay on Mus musculus was “Active” each time.
